From ChEMBL document CHEMBL1140808, “Antiproliferative effects of dibenzocyclooctadiene lignans isolated from Schisandra chinensis in human cancer cells” (Bioorg Med Chem Lett, 2008)
Each block holds one molecule with its values, some of them ahead of it. Active and inactive are the calls of the source. The calls are words filed in the database; no cut-off is given here.

What was measured:
[1] = tested on: A549; test: Antiproliferative activity against human A549 cells after 72 hrs by SRB assay; assay type: functional, cell-based
[2] = tested on: T47D; test: Antiproliferative activity against human T47D cells after 72 hrs by SRB assay; assay type: functional, cell-based
[3] = tested on: SK-HEP1; test: Antiproliferative activity against human SK-HEP1 cells after 72 hrs by SRB assay; assay type: functional, cell-based; settings: SK-HEP1, 72 h
[4] = tested on: K562; test: Antiproliferative activity against human K562 cells after 72 hrs by MTT assay; assay type: functional, cell-based
[5] = tested on: MDA-MB-231; test: Antiproliferative activity against human MDA-MB-231 cells after 72 hrs by SRB assay; assay type: functional, cell-based; settings: MDA-MB-231, 72 h
[6] = tested on: HCT-15; test: Antiproliferative activity against human HCT15 cells after 72 hrs by SRB assay; assay type: functional, cell-based
[7] = tested on: SNU-638; test: Antiproliferative activity against human SNU638 cells after 72 hrs by SRB assay; assay type: functional, cell-based
[8] = tested on: A549; test: Effect on cyclin A expression in human A549 cells at 60 uM after 24 hrs; assay type: functional, cell-based
Procedure, shortened: (§1)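 Protein levels measured by Western blot in A549 human lung cancer cells after 24 h exposure to a range of lignan concentrations.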

[9] = tested on: A549; test: Cell cycle arrest in human A549 cells assessed as accumulation at S phase at 20 uM after 24 hrs; assay type: functional
Procedure, shortened: (§2)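 A549 human lung cancer cells exposed 24 h to the lignan over 3.75–60 µM. Cell cycle distribution measured by flow cytometry. The percentage of cells in each phase (G0/G1, S, G2/M, sub-G1) was derived by cell cycle modelling of the DNA histograms.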

[10] = tested on: A549; test: Effect on cdk4 expression in human A549 cells after 24 hrs; assay type: functional, cell-based; procedure, shortened: as §1
[11] = tested on: A549; test: Cell cycle arrest in human A549 cells assessed as accumulation at subG1 phase at 60 uM after 24 hrs; assay type: functional; procedure, shortened: as §2
[12] = tested on: A549; test: Cell cycle arrest in human A549 cells assessed as accumulation at S phase at 40 uM after 24 hrs; assay type: functional; procedure, shortened: as §2
[13] = tested on: A549; test: Cell cycle arrest in human A549 cells assessed as accumulation at subG1 phase at 40 uM after 24 hrs; assay type: functional; procedure, shortened: as §2
[14] = tested on: A549; test: Cell cycle arrest in human A549 cells assessed as accumulation at G0/G1 phase at 10 uM after 24 hrs; assay type: functional; procedure, shortened: as §2
[15] = tested on: A549; test: Cell cycle arrest in human A549 cells assessed as accumulation at G2/M phase at 20 uM after 24 hrs; assay type: functional; procedure, shortened: as §2
[16] = tested on: A549; test: Cell cycle arrest in human A549 cells assessed as accumulation at G0/G1 phase at 40 uM after 24 hrs; assay type: functional; procedure, shortened: as §2
[17] = tested on: A549; test: Cell cycle arrest in human A549 cells assessed as accumulation at G2/M phase at 40 uM after 24 hrs; assay type: functional; procedure, shortened: as §2
[18] = tested on: A549; test: Cell cycle arrest in human A549 cells assessed as accumulation at G0/G1 phase at 60 uM after 24 hrs; assay type: functional; procedure, shortened: as §2
[19] = tested on: A549; test: Cell cycle arrest in human A549 cells assessed as accumulation at S phase at 5 uM after 24 hrs; assay type: functional; procedure, shortened: as §2
[20] = tested on: A549; test: Cell cycle arrest in human A549 cells assessed as accumulation at G2/M phase at 10 uM after 24 hrs; assay type: functional; procedure, shortened: as §2
[21] = tested on: A549; test: Cell cycle arrest in human A549 cells assessed as accumulation at G2/M phase at 60 uM after 24 hrs; assay type: functional; procedure, shortened: as §2
[22] = tested on: A549; test: Cell cycle arrest in human A549 cells assessed as accumulation at subG1 phase at 20 uM after 24 hrs; assay type: functional; procedure, shortened: as §2
[23] = tested on: A549; test: Effect on cdk2 expression in human A549 cells after 24 hrs; assay type: functional, cell-based; procedure, shortened: as §1
[24] = tested on: A549; test: Cell cycle arrest in human A549 cells assessed as accumulation at S phase at 10 uM after 24 hrs; assay type: functional; procedure, shortened: as §2
[25] = tested on: A549; test: Inhibition of human retinoblastoma protein phosphorylation in A549 cells after 24 hrs; assay type: cell-based; procedure, shortened: as §1
[26] = tested on: A549; test: Cell cycle arrest in human A549 cells assessed as accumulation at subG1 phase at 10 uM after 24 hrs; assay type: functional; procedure, shortened: as §2
[27] = tested on: A549; test: Effect on p27 expression in human A549 cells after 24 hrs; assay type: functional, cell-based; procedure, shortened: as §1
[28] = tested on: A549; test: Cell cycle arrest in human A549 cells assessed as accumulation at S phase at 60 uM after 24 hrs; assay type: functional; procedure, shortened: as §2
[29] = tested on: A549; test: Cell cycle arrest in human A549 cells assessed as accumulation at G2/M phase at 5 uM after 24 hrs; assay type: functional; procedure, shortened: as §2
[30] = tested on: A549; test: Effect on cyclin D1 expression in human A549 cells after 24 hrs; assay type: functional, cell-based; procedure, shortened: as §1
[31] = tested on: A549; test: Cell cycle arrest in human A549 cells assessed as accumulation at G0/G1 phase at 20 uM after 24 hrs; assay type: functional; procedure, shortened: as §2
[32] = tested on: A549; test: Cell cycle arrest in human A549 cells assessed as accumulation at G0/G1 phase at 5 uM after 24 hrs; assay type: functional; procedure, shortened: as §2
[33] = tested on: A549; test: Cell cycle arrest in human A549 cells assessed as accumulation at subG1 phase at 5 uM after 24 hrs; assay type: functional; procedure, shortened: as §2

IC50 ([1]; a549): 87.8 µM
IC50 ([2]; t47d): > 100 µM
IC50 [3]: > 100 µM
IC50 ([4]; k562): 62.6 µM
IC50 [5]: > 100 µM
IC50 ([6]; hct-15): 88.1 µM
IC50 ([7]; snu-638): > 100 µM
SMILES: COc1cc2c(c(OC)c1OC)-c1c(cc3c(c1OC)OCO3)C[C@H](C)[C@H](C)C2 (stereo in doubt; form 2) [WUWEIZISU B]

IC50 ([1]; Homo sapiens, A549, 72 h): 20.7 µM
IC50 ([2]; Homo sapiens, T47D, 72 h): 19.8 µM
IC50 [3]: 71.3 µM
IC50 ([4]; Homo sapiens, K562, 72 h): 25 µM
IC50 [5]: 61.5 µM
IC50 ([6]; Homo sapiens, HCT-15, 72 h): 50.2 µM
IC50 ([7]; Homo sapiens, SNU-638, 72 h): 21.1 µM
SMILES: COc1cc2c(c(OC)c1OC)-c1c(cc(OC)c(OC)c1OC)C[C@](C)(O)[C@@H](C)C2 [SCHIZANDRIN]

IC50 ([1]; a549): 21.1 µM
IC50 ([2]; t47d): 19.2 µM
IC50 ([4]; k562): 22 µM
IC50 ([6]; hct-15): 14.1 µM
IC50 ([7]; snu-638): 23.1 µM
SMILES: COc1cc2c(c(OC)c1OC)-c1c(cc3c(c1OC)OCO3)C[C@H](C)[C@H](C)C2 (stereo in doubt; form 1) [WUWEIZISU B]

Second part, the molecule before the results:

SMILES: COc1cc2c(c(OC)c1OC)-c1c(cc(OC)c(OC)c1OC)C[C@H](C)[C@H](C)C2 [SCHISANDRIN A]
IC50 ([1]; Homo sapiens, A549, 72 h): > 100 µM
IC50 ([2]; Homo sapiens, T47D, 72 h): 40 µM
IC50 [3]: 42 µM
IC50 ([4]; Homo sapiens, K562, 72 h): > 100 µM
IC50 [5]: > 100 µM
IC50 ([6]; Homo sapiens, HCT-15, 72 h): > 100 µM
IC50 ([7]; Homo sapiens, SNU-638, 72 h): 53.1 µM

SMILES: COc1cc2c(c(OC)c1OC)-c1c(cc3c(c1OC)OCO3)C[C@H](C)[C@](C)(O)[C@H]2OC(=O)c1ccccc1 [GOMISIN C]
IC50 ([1]; Homo sapiens, A549, 72 h): > 100 µM
IC50 ([2]; Homo sapiens, T47D, 72 h): 51.2 µM
IC50 [3]: 70.4 µM
IC50 ([4]; Homo sapiens, K562, 72 h): > 100 µM
IC50 [5]: 56.4 µM
IC50 ([6]; Homo sapiens, HCT-15, 72 h): > 100 µM
IC50 ([7]; Homo sapiens, SNU-638, 72 h): 44.7 µM

SMILES: C/C=C(\C)C(=O)O[C@H]1c2cc(OC)c(OC)c(OC)c2-c2c(cc3c(c2OC)OCO3)C[C@H](C)[C@]1(C)O [GOMISIN B]
IC50 ([1]; Homo sapiens, A549, 72 h): > 100 µM
IC50 ([2]; Homo sapiens, T47D, 72 h): > 100 µM
IC50 [3]: > 100 µM
IC50 ([4]; Homo sapiens, K562, 72 h): > 100 µM
IC50 [5]: > 100 µM
IC50 ([6]; Homo sapiens, HCT-15, 72 h): > 100 µM
IC50 ([7]; Homo sapiens, SNU-638, 72 h): > 100 µM

SMILES: COc1cc2c(c(OC)c1OC)-c1c(cc3c(c1OC)OCO3)C[C@H](C)[C@](C)(O)C2 [GOMISIN A]
IC50 ([1]; Homo sapiens, A549, 72 h): 84.1 µM
IC50 ([2]; Homo sapiens, T47D, 72 h): > 100 µM
IC50 [3]: > 100 µM
IC50 ([4]; Homo sapiens, K562, 72 h): > 100 µM
IC50 [5]: > 100 µM
IC50 ([6]; Homo sapiens, HCT-15, 72 h): > 100 µM
IC50 ([7]; Homo sapiens, SNU-638, 72 h): 90.5 µM

SMILES: COc1cccc2c1C(=O)c1c(O)c3c(c(O)c1C2=O)C[C@@](O)(C(=O)CO)C[C@@H]3O[C@H]1C[C@H](N)[C@H](O)[C@H](C)O1 [DOXORUBICIN]
IC50 ([1]; Homo sapiens, A549, 72 h): 0.1 µM
IC50 ([2]; Homo sapiens, T47D, 72 h): 0.1 µM
IC50 [3]: 0.1 µM
IC50 [5]: 0.2 µM
IC50 ([6]; Homo sapiens, HCT-15, 72 h): 0.6 µM
IC50 ([7]; Homo sapiens, SNU-638, 72 h): 0.07 µM

SMILES: C/C=C(\C)C(=O)O[C@H]1c2cc(OC)c(OC)c(OC)c2-c2c(cc3c(c2O)OCO3)C[C@H](C)[C@]1(C)O [SCHISANTHERIN C]
IC50 ([1]; Homo sapiens, A549, 72 h): 5.6 µM
Activity [8]: inactive
Activity [9]: 26%
Activity [10]: inactive
IC50 ([2]; Homo sapiens, T47D, 72 h): 26.1 µM
Activity [11]: 2.5%
Activity [12]: 18.8%
Activity [13]: 1.1%
Activity [14]: 50.4%
IC50 [3]: 19.9 µM
Activity [15]: 16.2%
Activity [16]: 65.3%
Activity [17]: 15.9%
Activity [18]: 75%
IC50 ([4]; Homo sapiens, K562, 72 h): 11.3 µM
Activity [19]: 31.8%
Activity [20]: 18%
IC50 [5]: 33.5 µM
Activity [21]: 10.8%
Activity [22]: 0.6%
IC50 ([6]; Homo sapiens, HCT-15, 72 h): 5.6 µM
Activity [23]: inactive
Activity [24]: 31.6%
Activity [25]: Active
Activity [26]: 1.5%
Activity [27]: Active
Activity [28]: 8.2%
Activity [29]: 18.1%
IC50 ([7]; Homo sapiens, SNU-638, 72 h): 15.3 µM
Activity [30]: inactive
Activity [31]: 57.9%
Activity [32]: 50.1%
Activity [33]: 0.6%

SMILES: COc1c2c(cc3c1-c1c(cc4c(c1OC)OCO4)C[C@H](C)[C@H](C)C3)OCO2 [SCHISANDRIN C]
IC50 ([1]; Homo sapiens, A549, 72 h): > 100 µM
IC50 ([2]; Homo sapiens, T47D, 72 h): > 100 µM
IC50 [3]: > 100 µM
IC50 ([4]; Homo sapiens, K562, 72 h): > 100 µM
IC50 [5]: > 100 µM
IC50 ([6]; Homo sapiens, HCT-15, 72 h): > 100 µM
IC50 ([7]; Homo sapiens, SNU-638, 72 h): > 100 µM
